We go through 97 molecules from ChEMBL document CHEMBL4513216, “Probing the Open Global Health Chemical Diversity Library for Multistage-Active Starting Points for Next-Generation Antimalarials” (ACS Infect Dis, 2020).

This data set can be described thus: Toxicity liver stage against HepG2, at 10uM. The format is cell-based. Set-up: test concentration 10 uM, cell line HepG2-A16-CD81EGFP. Conditions: human, HepG2-A16-CD81EGFP cells; read-out: INHIBITION
Summed up:
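Uninfected HepG2-A16-CD81EGFP cells, 3 × 10^3 per well, 1536-well, plated on prespotted compound at 10 μM final, parasite-free screening media added to match infected plates; puromycin 10 μM positive, DMSO 0.5% negative; run in parallel with 48 h PbLuc assay at 37 °C, 5% CO2; viability by CellTiter-Glo luminescence, normalized to controls.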
Take `CC(=O)NCC(=O)N1CCN(CC2CC2)c2ncccc2C1`: the cytotoxicity at 10 µM came out at 0.359%.

`Nc1c(N2CCOCC2)ncnc1N1CCOCC1`: the cytotoxicity at 10 µM is -1.31%.

Turning to `COCCN1CCCC12CCN(Cc1cccnc1OC)CC2`, the cytotoxicity at 10 µM was determined as 15.4%.

For `CCOC1CCCN(C(=O)c2ccccc2NCc2cccnc2)C1` (configuration not stated), the cytotoxicity at 10 µM turned out to be 0.595%.

`CC(=O)N1N=C(COc2ccc(C)cc2)OC1c1ccc(N(C)C)cc1` (configuration not stated): the cytotoxicity at 10 µM is -3.33%.

Consider `CNC(=O)C(NC(C)=O)c1ccc(F)c(F)c1` (configuration not stated), for which the cytotoxicity at 10 µM is -6.1%.

For `CCc1ocnc1C(=O)N1CCN(c2ccc3ccccc3c2)CC1`, the cytotoxicity at 10 µM was determined as 2.99%.

As for `COC(=O)N1CCC2(CC1)CC(c1ccccc1)CN(C)C2` (configuration not stated), the cytotoxicity at 10 µM amounted to 2.09%.

For `Cc1ccc(N2CCCC(NC(=O)C(C)(C)C#N)C2=O)cc1` (configuration not stated), the cytotoxicity at 10 µM was -2.42%.

With `Cn1nnnc1SCCC(=O)NCC(C)(C)c1ccccc1F`, the cytotoxicity at 10 µM was 5.68%.

For `CNC(=O)C1CN(c2cc(C)ncn2)CCN1Cc1ccccc1` (configuration not stated), the cytotoxicity at 10 µM was 10%.

`Cc1cc(CNC(=O)N(Cc2ccc(F)cc2F)C2CC2)no1`: the cytotoxicity at 10 µM was -18.5%.

For the molecule `CCc1nnc(Nc2cccc(C3CCN(C(=O)CO)CC3)n2)s1`, the cytotoxicity at 10 µM is -3.86%.

On to `CCc1nc(C)c([C@H]2CN(C)C[C@@H]2C(=O)Nc2cccc3cn[nH]c23)[nH]1`, for which the cytotoxicity at 10 µM was -3.44%.

With `Cc1nn(C)c(Oc2ccc(Cl)cc2)c1CN1CCC(CN)C1` (configuration not stated), the cytotoxicity at 10 µM was -7.52%.

Regarding `Cc1ccsc1CNC(=O)NC(C)c1ccc2c(c1)CCC(=O)N2` (configuration not stated), the cytotoxicity at 10 µM is 5.31%.

Consider `COC(=O)C(C)N1CCCc2cc(OC)ccc2C1` (configuration not stated), for which the cytotoxicity at 10 µM is 11%.

Take `CCN1CC(CN(C)Cc2nc(-c3cccc(C)c3)oc2C)CC1=O` (configuration not stated): the cytotoxicity at 10 µM is -9.8%.

As for `COCCC(=O)N1CCC(Nc2ncc(Cl)cn2)CC1`, the cytotoxicity at 10 µM was -6.74%.

As for `CC(C)c1cc(COCCCC(=O)O)no1`, the cytotoxicity at 10 µM was 11.1%.

As to `CC(C)CNC(=O)Nc1ccc(CN2CCOC2=O)cc1`, the cytotoxicity at 10 µM worked out at 10.2%.

On to `CCCN(CC1CC1)C(=O)Nc1ccc(N2CCSCC2)cc1C`, for which the cytotoxicity at 10 µM amounted to 3.05%.

Consider `COCCN1CCO[C@@H]2CN(C(=O)NCc3ccccc3)CC[C@@H]2C1`, for which the cytotoxicity at 10 µM came to 3.23%.

Turning to `O=C(NS(=O)(=O)Cc1cc(-c2ccccc2)no1)C1CCOCC1`, the cytotoxicity at 10 µM was -2.85%.

For `CSCC[C@@H](CO)Nc1ccc(-c2nc(-c3ccccc3F)no2)cn1`, the cytotoxicity at 10 µM amounted to 9.74%.

For `Cc1ccc(-c2nnc(CN3CCNC(=O)C3)o2)cc1`, the cytotoxicity at 10 µM was -1.26%.

Take `COCC(C)NC(=O)c1cn(C(C)(C)C)c2ncccc12` (configuration not stated): the cytotoxicity at 10 µM was 2.69%.

In the case of `CCC1CN(C(=O)c2ccc(Cl)cc2O)CCN1C(C)C` (configuration not stated), the cytotoxicity at 10 µM was -15.5%.

On to `Cc1nc(CN(C)C(=O)Nc2cccc(COC(C)C)c2C)no1`, for which the cytotoxicity at 10 µM worked out at 3.95%.

For `CCCN1CCc2nc(SCc3ccccc3)[nH]c(=O)c2C1`, the cytotoxicity at 10 µM was 0.279%.

In the case of `Fc1cccc(CN2CCOCC3(CCN(C4CCOCC4)C3)C2)c1` (configuration not stated), the cytotoxicity at 10 µM is -0.503%.

As for `Cc1nc(COC[C@@H]2CC[C@H]3[C@H](CCN3S(C)(=O)=O)O2)cs1`, the cytotoxicity at 10 µM came out at 5.22%.

For `Cn1cc(C(=O)NCc2cn3c(n2)CN(CC2CCOC2)CC3)cn1` (configuration not stated), the cytotoxicity at 10 µM was found to be 5.22%.

In the case of `Cc1ccc(CC2COCCN(Cc3ccccc3)C2)nc1` (configuration not stated), the cytotoxicity at 10 µM stood at 8.3%.

For `O=C1C(Sc2cnn[nH]2)CCCN1c1ccccc1F` (configuration not stated), the cytotoxicity at 10 µM was found to be 24.9%.

On to `CN(C)c1ccc(CN(CCCn2ccnc2)Cc2c[nH]cn2)cc1`, for which the cytotoxicity at 10 µM is -1.34%.

In the case of `CC(=O)N(C)C1CCN(C(=O)NCC(C)Cc2cccs2)CC1` (configuration not stated), the cytotoxicity at 10 µM is -1.99%.

For `CCN1C(=O)CC[C@@H]2N(C(=O)CCn3nccc3C)CCCC[C@@]21C`, the cytotoxicity at 10 µM is -3.41%.

As for `CCc1nc(C2CCCN(C(=O)NC3CC3)C2)no1` (configuration not stated), the cytotoxicity at 10 µM was -15.3%.

`CC(=O)N1Cc2nc(C(=O)NCCc3cccnc3)oc2C1`: the cytotoxicity at 10 µM is -81.8%.

As for `COCCn1ccnc1C1CCN(C(=O)C(O)c2ccc(F)cc2)CC1` (configuration not stated), the cytotoxicity at 10 µM was 1.73%.

In the case of `CCOc1ccc(C#N)cc1NCC(=O)NC1(C#N)CCCC1`, the cytotoxicity at 10 µM is -30.8%.

Take `CNC(=O)CN1CCOC(c2cccc(N)n2)C1` (configuration not stated): the cytotoxicity at 10 µM is -5.22%.

In the case of `COCC(=O)N1CCC2(CC1)C(=O)N(Cc1cccnc1)CCN2C`, the cytotoxicity at 10 µM came to 0.964%.

On to `CCc1cnc(CN(C(C)=O)C2CCN(CCc3ccncc3)C2)o1` (configuration not stated), for which the cytotoxicity at 10 µM was -5.95%.

`Cc1ccc2c(c1)CCC21CCN(C(=O)CN(C)C)CC1`: the cytotoxicity at 10 µM was -6.25%.

Take `Cn1ncc2c(N3CCCN4CCC[C@H]4C3)nc(C(C)(C)C)nc21`: the cytotoxicity at 10 µM was -128%.

For the molecule `COC(=O)COc1c(F)cc(Br)cc1C(C)=O`, the cytotoxicity at 10 µM came out at 2.63%.

For the molecule `O=c1c2ccccc2nc2n1CCN(Cc1cccs1)CC2`, the cytotoxicity at 10 µM was 2.39%.

On to `Cc1cnc(N2C[C@H]3CCN(CC4CC4)C[C@H]3C2)nc1`, for which the cytotoxicity at 10 µM was determined as 6.34%.

On to `O=C(CCc1ccc(Br)cc1)NCCc1nnc[nH]1`, for which the cytotoxicity at 10 µM is 2.7%.

As for `CC(C)c1nc(CNCC2CCCN2c2cccnn2)cs1` (configuration not stated), the cytotoxicity at 10 µM is -4.84%.

Consider `Cc1ccccc1C1(CNCc2cnc(N3CCOCC3)nc2)CC1`, for which the cytotoxicity at 10 µM is -8.23%.

`O=C1OCCN1CCCN1CCCC1c1ccc(O)cc1` (configuration not stated): the cytotoxicity at 10 µM was -6.3%.

Turning to `CC/C=C(/C)C(=O)NS(=O)(=O)c1ccc(C#N)cc1C(F)(F)F`, the cytotoxicity at 10 µM turned out to be 11.8%.

With `Cc1[nH]ccc1C(=O)Nc1cccc(CN2CCC(CO)CC2)c1`, the cytotoxicity at 10 µM is -9.37%.

Take `CC(C)c1cc(NC2CCCN(C(=O)c3cccs3)C2)ncn1` (configuration not stated): the cytotoxicity at 10 µM was -7.55%.

Regarding `Cc1noc(CN(CCc2ccco2)Cc2cccc(C#N)c2)n1`, the cytotoxicity at 10 µM was 3.04%.

As to `CC(NC(=O)Cc1cccs1)(C(N)=O)c1cccc(Cl)c1` (configuration not stated), the cytotoxicity at 10 µM is 11.3%.

Turning to `COCCn1nc(C(=O)N2CCN(C)CC2C)ccc1=O` (configuration not stated), the cytotoxicity at 10 µM is -0.451%.

Turning to `CN(CCCNC(=O)C1CCc2cn[nH]c2C1)c1ccc(F)cc1` (configuration not stated), the cytotoxicity at 10 µM came to 14.2%.

Turning to `Cc1sc(-c2ccco2)nc1C(=O)N1CCCC1Cn1cccn1` (configuration not stated), the cytotoxicity at 10 µM was -11.2%.

Take `CCc1ccc2nc(C)cc(C(=O)N[C@@H]3CCCNC3)c2c1`: the cytotoxicity at 10 µM was -5.09%.

Consider `O=C(O)[C@@H]1CN(C(=O)CSCC2CC2)C[C@H]1c1ccncc1`, for which the cytotoxicity at 10 µM is -17.6%.

As to `CC(C)c1nc2n(n1)CC(NCc1cc3ccccc3o1)CC2` (configuration not stated), the cytotoxicity at 10 µM is -3.61%.

On to `CNC(=O)c1ccc(C2CN(C(=O)c3scnc3C)CCO2)nc1` (configuration not stated), for which the cytotoxicity at 10 µM is 19.7%.

On to `Cc1cccc(OCC(=O)NS(=O)(=O)Cc2ccccc2)c1`, for which the cytotoxicity at 10 µM turned out to be 0.224%.

Regarding `Cn1cc(C[C@H]2[C@H](O)CCN2C(=O)c2ccsc2)cn1`, the cytotoxicity at 10 µM is -72.6%.

Turning to `Cc1cccc(-n2nnnc2C(C)(C)Nc2ccccc2C)c1`, the cytotoxicity at 10 µM was 8%.

Turning to `Cc1nc(N2CCN(C)CC2)ncc1C(=O)N1CCN(C)CC1`, the cytotoxicity at 10 µM turned out to be 3.85%.

On to `O=C1CCCC2=C1C(c1ccco1)C1C(=O)NN=C1N2` (configuration not stated), for which the cytotoxicity at 10 µM was found to be 2.1%.

`CCC(SC)C(=O)N1CCC(n2ccnn2)CC1` (configuration not stated): the cytotoxicity at 10 µM was -41.5%.

On to `CC(C)n1[nH]c(=O)c2c1NC(=O)CC2c1ccc(S(C)(=O)=O)cc1` (configuration not stated), for which the cytotoxicity at 10 µM is -2.28%.

As to `CS(=O)(=O)N1CC[C@@H]2O[C@@H](COCC(=O)N3CCCC3)CC[C@@H]21`, the cytotoxicity at 10 µM was -0.879%.

Turning to `Cc1ccc(C(C(=O)NC(C)(C)CN2CCCC2)N(C)C)cc1` (configuration not stated), the cytotoxicity at 10 µM was -6.93%.

With `Cn1ccnc1CN1CCCN(C(=O)c2ccc(O)nc2)CC1`, the cytotoxicity at 10 µM was -26.3%.

For `c1coc(-c2nc(CNC3CCCNC3)no2)c1` (configuration not stated), the cytotoxicity at 10 µM is -25.2%.

As for `C[C@H]1C[C@H]2CN(C(=O)C3=CCCC3)CC[C@H]2O1`, the cytotoxicity at 10 µM was determined as 3.76%.

As for `CN(C)S(=O)(=O)N1C[C@@H]2CN(Cc3ccoc3)CCO[C@@H]2C1`, the cytotoxicity at 10 µM was determined as 12.2%.

As to `COC(=O)c1ccc(S(=O)(=O)N2CCC(Oc3cccnn3)CC2)cc1`, the cytotoxicity at 10 µM was -4.83%.

For `CC(C)C(=O)N1C[C@H]2CCCN[C@H]2C1`, the cytotoxicity at 10 µM was 1.55%.

In the case of `COc1ccc(C2=CCN(C(=O)CN(C)Cc3ccoc3)CC2)cc1`, the cytotoxicity at 10 µM is -4.87%.

Turning to `COc1ccc(CN2CCCC3(CC2)CNC(=O)O3)cc1OC` (configuration not stated), the cytotoxicity at 10 µM was 5.75%.

As for `CC(NC(=O)NCCCN1CCCCCC1)c1nncn1C` (configuration not stated), the cytotoxicity at 10 µM was -7.1%.

On to `CC(C)NC(=O)[C@]12COC[C@H]1CN(Cc1cnn(C)c1)C2`, for which the cytotoxicity at 10 µM was determined as 3.63%.

Take `O=C(CCNC(=O)c1ccc(Cl)cc1)NCc1nc(C2CC2)no1`: the cytotoxicity at 10 µM turned out to be 0.648%.

For the molecule `Cc1cnn(CC2CCCN2C(=O)c2cc(O)nc3ccccc23)c1` (configuration not stated), the cytotoxicity at 10 µM was -6.5%.

As for `c1csc(CN2CCc3nc(N4CCOCC4)nc(NC4CC4)c3C2)n1`, the cytotoxicity at 10 µM came to 0.0529%.

Regarding `CC1(C)CN(C(=O)c2ncc(F)cc2F)CCC1(O)CN1CCOCC1` (configuration not stated), the cytotoxicity at 10 µM was -8.37%.

Turning to `Cc1nnc(CN2CCC3(CCC(=O)N(C4CCC(O)CC4)C3)CC2)o1` (configuration not stated), the cytotoxicity at 10 µM was -8.23%.

Regarding `O=S(=O)(Nc1cn[nH]c1)c1ccc(Br)c(F)c1`, the cytotoxicity at 10 µM was determined as 0.462%.

As for `Fc1cccc(-c2nc(CN3CCn4c(nnc4C4CC4)C3)co2)c1`, the cytotoxicity at 10 µM worked out at 4.4%.

As to `CN(C)c1ncc(I)c(C2CCCN2S(C)(=O)=O)n1` (configuration not stated), the cytotoxicity at 10 µM amounted to 3.8%.

As for `CC(C)COCC(NC(=O)c1ccccn1)c1ccco1` (configuration not stated), the cytotoxicity at 10 µM is -7.52%.

On to `O=C(c1ccncc1)N1CCc2c(COCC3CC3)cncc2C1`, for which the cytotoxicity at 10 µM was -78.7%.

On to `Cc1noc(CN2CC=C(c3c[nH]c4ncccc34)CC2)n1`, for which the cytotoxicity at 10 µM was determined as 44.7%.

As to `NC(=O)CN1CC2(CCC1=O)CCN(Cc1ccccc1F)CC2`, the cytotoxicity at 10 µM worked out at 1.81%.
